Source: ChEMBL document CHEMBL1821673, “Development of β-amino alcohol derivatives that inhibit Toll-like receptor 4 mediated inflammatory response as potential antiseptics” (J Med Chem, 2011)
Active and inactive are the calls of the source. The calls are words filed in the database; no cut-off is given here.

Tests used:
Blood = assay: Cytotoxicity against human whole blood assessed as hemolysis at 1 mM; assay type: tissue-based; conditions: 1000 µM
Summary of the method: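 Human whole blood anticoagulated with lepirudin, exposed to compound at up to 1 mM; hemolysis checked.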

Toll-like receptor 4 [1] = target: T1, Toll-like receptor 4 (Mus musculus, UniProt Q9QUK6); assay: Inhibition of LPS-induced TLR4 activation in mouse RAW264.7 cells assessed as reduction in NO production after 18 to 24 hrs; assay type: cell-based
T1 sequence (Q9QUK6 whole entry): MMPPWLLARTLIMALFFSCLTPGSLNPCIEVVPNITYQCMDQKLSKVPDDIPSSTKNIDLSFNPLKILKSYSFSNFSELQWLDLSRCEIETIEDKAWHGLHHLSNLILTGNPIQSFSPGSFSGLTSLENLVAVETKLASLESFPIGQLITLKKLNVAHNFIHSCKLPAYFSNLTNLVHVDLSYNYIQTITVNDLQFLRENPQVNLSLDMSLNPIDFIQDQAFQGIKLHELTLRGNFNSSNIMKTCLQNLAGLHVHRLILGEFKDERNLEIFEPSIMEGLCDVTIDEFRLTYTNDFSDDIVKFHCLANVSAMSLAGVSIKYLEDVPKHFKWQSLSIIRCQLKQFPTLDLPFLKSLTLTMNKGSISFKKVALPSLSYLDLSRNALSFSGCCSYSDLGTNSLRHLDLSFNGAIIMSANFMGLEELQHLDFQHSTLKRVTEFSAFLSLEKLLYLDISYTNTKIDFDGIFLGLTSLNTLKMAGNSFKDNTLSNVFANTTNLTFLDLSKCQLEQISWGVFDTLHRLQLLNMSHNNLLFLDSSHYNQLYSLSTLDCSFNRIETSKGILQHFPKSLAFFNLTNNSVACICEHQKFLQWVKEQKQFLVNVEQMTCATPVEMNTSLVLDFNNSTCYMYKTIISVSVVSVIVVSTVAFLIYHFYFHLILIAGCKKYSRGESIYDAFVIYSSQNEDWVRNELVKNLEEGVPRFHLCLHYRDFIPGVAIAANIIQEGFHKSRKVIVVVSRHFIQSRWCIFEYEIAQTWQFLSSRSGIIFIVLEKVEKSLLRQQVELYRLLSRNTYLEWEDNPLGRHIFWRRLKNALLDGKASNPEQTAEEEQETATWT
Summary of the method: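 RAW264.7 cells, 100,000 per well, grown 24 h in RPMI with 10% FBS, then switched to unsupplemented RPMI. LPS and compound added together, 18–24 h at 37 °C. Medium nitrite measured with 2,3-diaminonaphthalene (ex 365/em 450 nm) against a nitrite standard curve. Quadruplicate; IC50 by a modified Kou-type method.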

Toll-like receptor 4 [2] = target: T2, Toll-like receptor 4 (Homo sapiens, UniProt O00206); assay: Inhibition of LPS-induced TLR4 activation in human whole blood assessed as inhibition of IL-8 release at 500 uM preincubated for 5 to 10 mins
T2 sequence (O00206 whole entry): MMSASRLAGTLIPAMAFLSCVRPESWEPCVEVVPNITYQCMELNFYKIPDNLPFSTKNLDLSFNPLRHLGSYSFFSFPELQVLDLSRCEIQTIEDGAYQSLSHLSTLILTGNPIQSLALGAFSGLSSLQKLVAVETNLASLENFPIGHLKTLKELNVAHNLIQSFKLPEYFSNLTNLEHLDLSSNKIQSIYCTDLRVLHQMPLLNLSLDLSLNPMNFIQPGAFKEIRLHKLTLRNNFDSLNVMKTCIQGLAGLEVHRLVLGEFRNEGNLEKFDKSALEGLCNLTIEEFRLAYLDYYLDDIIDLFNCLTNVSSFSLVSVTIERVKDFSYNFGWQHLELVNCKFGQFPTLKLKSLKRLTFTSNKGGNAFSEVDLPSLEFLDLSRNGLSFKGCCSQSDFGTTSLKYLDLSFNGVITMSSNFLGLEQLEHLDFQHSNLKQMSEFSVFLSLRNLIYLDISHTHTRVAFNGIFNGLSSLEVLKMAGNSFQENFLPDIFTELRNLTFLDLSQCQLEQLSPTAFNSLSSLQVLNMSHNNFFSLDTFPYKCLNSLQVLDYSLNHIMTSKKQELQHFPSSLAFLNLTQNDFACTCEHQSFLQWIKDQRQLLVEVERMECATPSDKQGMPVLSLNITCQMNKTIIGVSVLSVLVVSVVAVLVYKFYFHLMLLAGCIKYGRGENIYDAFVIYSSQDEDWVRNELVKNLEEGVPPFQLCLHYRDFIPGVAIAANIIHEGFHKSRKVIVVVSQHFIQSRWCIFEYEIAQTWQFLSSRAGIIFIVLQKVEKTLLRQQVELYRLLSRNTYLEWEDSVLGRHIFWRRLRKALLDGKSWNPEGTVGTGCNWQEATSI
Summary of the method: (§1)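 Fresh human blood anticoagulated with lepirudin, preincubated with compound 5–10 min at 37 °C, then stimulated with 100 ng/mL ultrapure E. coli 0111:B4 LPS, rotating 2 h at 37 °C. Stopped with EDTA 10 mM final; plasma TNF-α, IL-8 and IL-6 measured by singleplex Bio-plex, expressed as % of LPS without inhibitor. n = 3 or 9, paired two-sided t-test.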

Toll-like receptor 4 [3] = target: T2, Toll-like receptor 4; assay: Inhibition of LPS-induced TLR4 activation in human whole blood assessed as inhibition of IL-6 release at 500 uM preincubated for 5 to 10 mins; summary of the method: as §1
Toll-like receptor 4 [4] = target: T2, Toll-like receptor 4; assay: Inhibition of LPS-induced TLR4 activation in human whole blood assessed as inhibition of IL-8 release preincubated for 5 to 10 mins; summary of the method: as §1
Toll-like receptor 4 [5] = target: T2, Toll-like receptor 4; assay: Inhibition of LPS-induced TLR4 activation in human whole blood assessed as inhibition of IL-6 release preincubated for 5 to 10 mins; summary of the method: as §1
Toll-like receptor 4 [6] = target: T2, Toll-like receptor 4; assay: Inhibition of LPS-induced TLR4 activation in human whole blood assessed as inhibition of TNFalpha release preincubated for 5 to 10 mins; summary of the method: as §1
Toll-like receptor 4 [7] = target: T2, Toll-like receptor 4; assay: Inhibition of LPS-induced TLR4 activation in human whole blood assessed as inhibition of TNFalpha release at 500 uM preincubated for 5 to 10 mins; summary of the method: as §1
Toll-like receptor 4 [8] = target: T2, Toll-like receptor 4; assay: Inhibition of LPS-induced TLR4 activation in human whole blood assessed as inhibition of IL-6 release at 250 uM preincubated for 5 to 10 mins; summary of the method: as §1
[9] = target: Serine/threonine-protein kinase pim-1 (Homo sapiens) (UniProt P11309); assay: Inhibition of PIM1 at 16 uM by luciferase fragment complementation assay
[10] = target: Glycogen synthase kinase-3 alpha (Homo sapiens) (UniProt P49840); assay: Inhibition of GSK3alpha at 16 uM by luciferase fragment complementation assay
[11] = target: RAC-alpha serine/threonine-protein kinase (Homo sapiens) (UniProt P31749); assay: Inhibition of AKT1 at 16 uM by luciferase fragment complementation assay
Chain of RAC-alpha serine/threonine-protein kinase (Homo sapiens) (P31749 whole entry, the tested form may be a part): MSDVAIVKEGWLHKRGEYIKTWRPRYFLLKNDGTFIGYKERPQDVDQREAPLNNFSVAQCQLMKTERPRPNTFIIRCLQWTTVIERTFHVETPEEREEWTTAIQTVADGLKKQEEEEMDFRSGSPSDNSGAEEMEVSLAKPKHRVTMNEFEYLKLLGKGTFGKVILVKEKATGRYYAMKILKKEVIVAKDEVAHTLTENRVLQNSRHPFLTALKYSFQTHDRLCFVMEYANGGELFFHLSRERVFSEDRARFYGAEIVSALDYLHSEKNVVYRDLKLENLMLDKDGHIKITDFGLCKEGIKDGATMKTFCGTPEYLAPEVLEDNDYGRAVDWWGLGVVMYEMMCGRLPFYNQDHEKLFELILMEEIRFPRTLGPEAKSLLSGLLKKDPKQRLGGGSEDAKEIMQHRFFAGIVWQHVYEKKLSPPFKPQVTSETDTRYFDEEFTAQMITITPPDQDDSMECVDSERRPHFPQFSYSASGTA

[12] = target: Serine/threonine-protein kinase PAK 1 (Homo sapiens) (UniProt Q13153); assay: Inhibition of PAK1 at 16 uM by luciferase fragment complementation assay
[13] = target: Serine/threonine-protein kinase PLK4 (Homo sapiens) (UniProt O00444); assay: Inhibition of PLK4 at 16 uM by luciferase fragment complementation assay
[14] = target: Platelet-derived growth factor receptor beta (Homo sapiens) (UniProt P09619); assay: Inhibition of PDGFRB at 16 uM by luciferase fragment complementation assay
Chain of Platelet-derived growth factor receptor beta (Homo sapiens) (P09619 whole entry, the tested form may be a part): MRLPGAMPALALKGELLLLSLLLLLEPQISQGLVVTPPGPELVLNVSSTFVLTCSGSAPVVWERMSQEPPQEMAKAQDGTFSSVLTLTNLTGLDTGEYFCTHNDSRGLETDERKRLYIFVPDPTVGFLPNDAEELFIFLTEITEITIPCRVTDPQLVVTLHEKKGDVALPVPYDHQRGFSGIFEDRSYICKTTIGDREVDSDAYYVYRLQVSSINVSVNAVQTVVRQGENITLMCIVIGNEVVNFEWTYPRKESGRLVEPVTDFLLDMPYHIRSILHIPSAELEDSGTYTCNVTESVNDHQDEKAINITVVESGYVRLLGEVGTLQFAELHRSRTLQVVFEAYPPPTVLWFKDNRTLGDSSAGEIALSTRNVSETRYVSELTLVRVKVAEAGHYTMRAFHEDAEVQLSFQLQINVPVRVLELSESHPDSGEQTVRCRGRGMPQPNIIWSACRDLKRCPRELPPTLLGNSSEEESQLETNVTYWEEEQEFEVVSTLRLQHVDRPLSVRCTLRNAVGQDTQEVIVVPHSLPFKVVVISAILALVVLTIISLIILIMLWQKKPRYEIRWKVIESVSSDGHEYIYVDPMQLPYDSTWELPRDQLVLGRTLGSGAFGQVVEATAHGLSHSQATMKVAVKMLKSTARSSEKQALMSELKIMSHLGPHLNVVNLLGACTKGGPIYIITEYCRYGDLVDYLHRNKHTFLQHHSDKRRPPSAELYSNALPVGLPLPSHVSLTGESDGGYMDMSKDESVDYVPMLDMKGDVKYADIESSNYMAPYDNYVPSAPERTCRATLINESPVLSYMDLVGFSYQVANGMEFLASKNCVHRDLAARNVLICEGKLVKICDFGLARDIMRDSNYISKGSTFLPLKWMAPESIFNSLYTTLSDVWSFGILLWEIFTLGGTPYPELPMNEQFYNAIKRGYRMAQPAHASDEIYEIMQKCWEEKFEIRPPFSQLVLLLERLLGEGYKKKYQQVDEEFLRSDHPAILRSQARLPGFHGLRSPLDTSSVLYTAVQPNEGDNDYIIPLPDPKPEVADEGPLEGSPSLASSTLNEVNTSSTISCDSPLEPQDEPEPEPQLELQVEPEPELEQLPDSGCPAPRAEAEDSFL

[15] = target: Discoidin domain-containing receptor 2 (Homo sapiens) (UniProt Q16832); assay: Inhibition of DDR2 at 16 uM by luciferase fragment complementation assay
[16] = target: Protein kinase C gamma type (Homo sapiens) (UniProt P05129); assay: Inhibition of PKCgamma at 16 uM by luciferase fragment complementation assay
[17] = target: Proto-oncogene tyrosine-protein kinase Src (Homo sapiens) (UniProt P12931); assay: Inhibition of SRC at 16 uM by luciferase fragment complementation assay
[18] = target: Mitogen-activated protein kinase 1 (Homo sapiens) (UniProt P28482); assay: Inhibition of […] at 16 uM by luciferase fragment complementation assay
Chain of Mitogen-activated protein kinase 1 (Homo sapiens) (P28482 whole entry, the tested form may be a part): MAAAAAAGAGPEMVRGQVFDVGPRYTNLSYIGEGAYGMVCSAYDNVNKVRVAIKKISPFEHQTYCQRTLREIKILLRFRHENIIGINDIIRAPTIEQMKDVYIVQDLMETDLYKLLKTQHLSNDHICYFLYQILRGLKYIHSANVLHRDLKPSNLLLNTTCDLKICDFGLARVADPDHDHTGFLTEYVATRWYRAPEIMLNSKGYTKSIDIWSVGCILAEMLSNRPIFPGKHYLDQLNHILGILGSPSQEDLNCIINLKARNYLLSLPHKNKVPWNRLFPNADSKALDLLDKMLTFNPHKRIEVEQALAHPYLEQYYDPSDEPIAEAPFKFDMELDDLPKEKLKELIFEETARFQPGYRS

[19] = target: Calcium/calmodulin-dependent protein kinase type 1 (Homo sapiens) (UniProt Q14012); assay: Inhibition of CAMK1 at 16 uM by luciferase fragment complementation assay
[20] = target: Hepatocyte growth factor receptor (Homo sapiens) (UniProt P08581); assay: Inhibition of MET at 16 uM by luciferase fragment complementation assay
Chain of Hepatocyte growth factor receptor (Homo sapiens) (P08581 whole entry, the tested form may be a part): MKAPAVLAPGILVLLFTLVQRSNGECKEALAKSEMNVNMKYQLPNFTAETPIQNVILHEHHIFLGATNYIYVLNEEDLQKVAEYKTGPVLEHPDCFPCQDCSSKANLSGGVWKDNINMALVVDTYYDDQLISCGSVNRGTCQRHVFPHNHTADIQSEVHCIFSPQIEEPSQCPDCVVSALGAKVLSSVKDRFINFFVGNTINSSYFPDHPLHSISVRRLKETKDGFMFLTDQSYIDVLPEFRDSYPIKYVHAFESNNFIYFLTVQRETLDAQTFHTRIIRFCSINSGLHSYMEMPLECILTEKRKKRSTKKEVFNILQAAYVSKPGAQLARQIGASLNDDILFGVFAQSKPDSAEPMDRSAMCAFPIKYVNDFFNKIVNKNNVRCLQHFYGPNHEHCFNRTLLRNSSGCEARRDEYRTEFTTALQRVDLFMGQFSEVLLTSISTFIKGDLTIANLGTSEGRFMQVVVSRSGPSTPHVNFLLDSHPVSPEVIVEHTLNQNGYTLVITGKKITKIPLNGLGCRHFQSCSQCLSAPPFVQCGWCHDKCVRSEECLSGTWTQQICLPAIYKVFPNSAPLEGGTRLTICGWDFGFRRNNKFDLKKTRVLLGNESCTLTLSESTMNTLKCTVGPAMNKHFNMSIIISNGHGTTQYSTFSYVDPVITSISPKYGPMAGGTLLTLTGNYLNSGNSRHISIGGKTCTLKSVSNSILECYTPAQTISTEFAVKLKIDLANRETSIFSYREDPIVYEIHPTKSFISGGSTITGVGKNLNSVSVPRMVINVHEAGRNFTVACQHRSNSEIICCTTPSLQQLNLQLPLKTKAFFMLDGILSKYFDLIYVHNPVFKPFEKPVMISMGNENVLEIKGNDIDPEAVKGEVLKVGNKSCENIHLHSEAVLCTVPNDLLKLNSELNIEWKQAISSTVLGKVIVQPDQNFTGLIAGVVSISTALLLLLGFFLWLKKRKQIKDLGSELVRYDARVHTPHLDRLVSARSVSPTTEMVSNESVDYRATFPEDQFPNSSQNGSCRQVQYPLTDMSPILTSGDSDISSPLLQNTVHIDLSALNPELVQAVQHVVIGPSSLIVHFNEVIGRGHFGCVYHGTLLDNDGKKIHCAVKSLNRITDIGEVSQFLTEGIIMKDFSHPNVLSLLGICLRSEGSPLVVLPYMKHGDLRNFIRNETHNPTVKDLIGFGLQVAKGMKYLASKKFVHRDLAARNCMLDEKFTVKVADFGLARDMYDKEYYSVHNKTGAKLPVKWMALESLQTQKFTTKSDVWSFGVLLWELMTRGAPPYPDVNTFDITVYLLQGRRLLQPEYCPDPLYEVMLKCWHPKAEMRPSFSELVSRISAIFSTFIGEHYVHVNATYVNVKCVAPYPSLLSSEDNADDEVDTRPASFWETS

| SMILES | Activity (Blood) | IC50 (Toll-like receptor 4 [1]) | also measured |
| --- | --- | --- | --- |
| Cc1nn(Cc2ccccc2Cl)c(C)c1CN(C)C[C@H](O)COc1ccc(Cl)cc1 | Non-toxic | 15.6 µM |  |
| CCOc1ccc(OC[C@H](O)CN(C)Cc2c(C)nn(Cc3ccccc3Cl)c2C)cc1 | Non-toxic | 24.8 µM |  |
| CCOc1ccc(OC[C@@H](O)CN(C)Cc2c(C)nn(Cc3ccccc3Cl)c2C)cc1 | Non-toxic | 24.3 µM |  |
| Cc1nn(Cc2ccccc2Cl)c(C)c1CN(C)C[C@@H](O)COc1ccc(Cl)cc1 | Non-toxic | 15.5 µM |  |
| Cc1nn(Cc2ccccc2)c(C)c1CN(C)CC(O)COc1ccccc1 (racemic) | Non-toxic | > 100 µM | inhibition (Toll-like receptor 4 [2]): Active; inhibition (Toll-like receptor 4 [3]): Active; inhibition (Toll-like receptor 4 [4]): Dose-dependent effect; inhibition (Toll-like receptor 4 [5]): Dose-dependent effect; inhibition (Toll-like receptor 4 [6]): Dose-dependent effect; inhibition (Toll-like receptor 4 [7]): Active; inhibition (Toll-like receptor 4 [8]): inactive |
| Cc1nn(Cc2ccccc2Cl)c(C)c1CN(C)CC(O)COc1ccccc1 (racemic) | Non-toxic | 64.3 µM |  |
| COCCc1ccc(OCC(O)CN(C)Cc2c(C)nn(Cc3ccccc3Cl)c2C)cc1 (racemic) | Non-toxic | 57.3 µM |  |
| COc1ccccc1OCC(O)CN(C)Cc1c(C)nn(Cc2ccccc2Cl)c1C (racemic) | Non-toxic | 92.5 µM |  |
| CCOc1ccc(OCC(O)CN(C)Cc2c(C)nn(Cc3ccccc3)c2C)cc1 (racemic) | Non-toxic | 51.8 µM |  |
| CCOc1ccc(OCC(O)CN(C)Cc2c(C)nn(Cc3ccccc3C)c2C)cc1 (racemic) | Non-toxic | 47.7 µM |  |
| CCOc1ccc(OCC(O)CN(C)Cc2c(C)nn(Cc3ccccc3OC)c2C)cc1 (racemic) | Non-toxic | > 100 µM |  |
| CCOc1ccc(OCC(O)CN(C)Cc2c(C)nn(Cc3ccc(OC)cc3)c2C)cc1 (racemic) | Non-toxic | 67.6 µM |  |
| CCOc1ccc(OCC(O)CN(C)Cc2c(C)nn(Cc3ccccc3F)c2C)cc1 (racemic) | Non-toxic | 47.7 µM |  |
| CCOc1ccc(OCC(CN(C)Cc2c(C)nn(Cc3ccccc3Cl)c2C)OC)cc1 (racemic) |  | 19.8 µM |  |
| CCOc1ccc(OCC(O)CN(C)Cc2c(C)nn(Cc3cccc(Cl)c3)c2C)cc1 (racemic) | Non-toxic | 16.5 µM |  |
| CCOc1ccc(OCC(O)CN(C)Cc2c(C)nn(Cc3ccc(Cl)c(Cl)c3)c2C)cc1 (racemic) | Non-toxic | 21.8 µM |  |
| C=Cc1ccccc1Cn1nc(C)c(CN(C)CC(O)COc2ccc(OCC)cc2)c1C (racemic) | Non-toxic | 24.7 µM |  |
| CCOc1ccc(OCC(O)CN(C)Cc2c(C)nn(Cc3ccccc3C(F)(F)F)c2C)cc1 (racemic) | Non-toxic | 32.1 µM |  |
| C=CCOc1ccc(OCC(O)CN(C)Cc2c(C)nn(Cc3ccccc3C=C)c2C)cc1 (racemic) | Non-toxic | 23.1 µM |  |
| C=CCOc1ccc(OCC(O)CN(C)Cc2c(C)nn(Cc3ccccc3Cl)c2C)cc1 (racemic) | Non-toxic | 44.6 µM |  |
| Cc1nn(Cc2ccccc2Cl)c(C)c1CN(C)CC(O)COc1ccc(Cl)cc1 (racemic) | Non-toxic | 16.1 µM | inhibition [9]: ≤ 27%; inhibition [10]: ≤ 27%; inhibition [11]: ≤ 27%; inhibition [12]: ≤ 27%; inhibition [13]: ≤ 27%; inhibition [14]: ≤ 27%; inhibition [15]: ≤ 27%; inhibition [16]: ≤ 27%; inhibition [17]: ≤ 27%; inhibition [18]: ≤ 27%; inhibition [19]: ≤ 27%; inhibition [20]: ≤ 27% |
| Cc1nn(Cc2ccccc2Cl)c(C)c1CN(C)CC(O)COc1ccc(Cl)c(Cl)c1 (racemic) | Non-toxic | 20.1 µM |  |
| C=Cc1ccccc1Cn1nc(C)c(CN(C)CC(O)COc2ccc(Cl)cc2)c1C (racemic) | Non-toxic | 23.2 µM |  |
| Cc1nn(Cc2ccccc2C(F)(F)F)c(C)c1CN(C)CC(O)COc1ccc(C(F)(F)F)cc1 (racemic) | Non-toxic | 27.3 µM |  |
| Cc1nn(Cc2ccccc2Cl)c(C)c1CN(C)CC(O)COc1ccc(C(F)(F)F)cc1 (racemic) | Non-toxic | 23.7 µM |  |
| Cc1nn(Cc2ccccc2Cl)c(C)c1CN(C)CC(O)COc1ccc(C#N)cc1 (racemic) | Non-toxic | 52.7 µM |  |
